Tests used:
[1] = Therapeutic index (TI) determined as IC50 of vero cells to that of EC50; assay type: cell-based; details: plasmodium falciparum, read-out: TI
BC [2] = test: Cytotoxicity against BC cells; assay type: functional, cell-based; details: Homo sapiens
Outline: (§1)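 Colorimetric cytotoxicity assay after Skehan on KB, BC and vero cell lines. Maximum concentration tested 130 µM. Ellipticine was the positive control. IC50 is reported in µM.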

Vero = test: Cytotoxicity against vero cells.; assay type: functional, cell-based; details: Chlorocebus sabaeus; outline: as §1
Plasmodium falciparum = test: Antimalarial activity against Plasmodium falciparum; assay type: functional, organism-based
Outline: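 P. falciparum K1 (multidrug-resistant), asexual erythrocytic stage kept in continuous in vitro culture; microculture radioisotope method after Desjardins. EC50 is the concentration giving 50% reduction in parasite growth, measured as [3H]hypoxanthine uptake. Artemisinin and dihydroartemisinin served as standards.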

KB = test: Cytotoxicity against KB cells; assay type: functional, cell-based; details: Homo sapiens; outline: as §1
BC [3] = test: Cytotoxicity against BC cells.; assay type: functional, cell-based; details: Homo sapiens; outline: as §1
[4] = Cytotoxicity against KB cells.; assay type: functional, cell-based; details: Homo sapiens; outline: as §1

CCCCC1(CC2C(=O)OC3OC4(C)CCC5C(C)CCC2C35OO4)C(=O)OC2OC3(C)CCC4C(C)CCC1C24OO3 (configuration not stated)
selectivity ratio [1]: > 3 | IA (BC [2]): Cytotoxic | IC50 (Vero): > 130 µM | EC50 (Plasmodium falciparum): 0.0043 µM | IA (KB): Cytotoxic

CCCCCC[C@@H]1C(=O)O[C@@H]2O[C@]3(C)CC[C@H]4[C@H](C)CC[C@@H]1[C@@]24OO3
selectivity ratio [1]: 1 | IC50 (BC [3]): 6.2 µM | IC50 [4]: 6.2 µM | IC50 (Vero): 14 µM | EC50 (Plasmodium falciparum): 0.0138 µM

CCCC[C@@H]1C(=O)O[C@@H]2O[C@]3(C)CC[C@H]4[C@H](C)CC[C@@H]1[C@@]24OO3
selectivity ratio [1]: > 9.4 | IC50 [4]: 54 µM | IA (BC [2]): Cytotoxic | IC50 (Vero): > 130 µM | EC50 (Plasmodium falciparum): 0.0138 µM

C[C@@H]1CC[C@H]2C(C[C@]3(C)C(=O)O[C@@H]4O[C@]5(C)CC[C@H]6[C@H](C)CC[C@@H]3[C@@]46OO5)C(=O)O[C@@H]3O[C@]4(C)CC[C@@H]1C32OO4 (some centres not stated)
selectivity ratio [1]: 8.9 | IC50 (BC [3]): 13 µM | IC50 [4]: 23 µM | IC50 (Vero): 89 µM | EC50 (Plasmodium falciparum): 0.001 µM

C[C@@H]1CC[C@H]2[C@H](CCCCc3ccccc3)C(=O)O[C@@H]3O[C@]4(C)CC[C@@H]1[C@]32OO4
selectivity ratio [1]: 1.3 | IC50 (BC [3]): 5 µM | IC50 [4]: 5.2 µM | IC50 (Vero): 13 µM | EC50 (Plasmodium falciparum): 0.0103 µM

CCC[C@@H]1C(=O)O[C@@H]2O[C@]3(C)CC[C@H]4[C@H](C)CC[C@@H]1[C@@]24OO3
selectivity ratio [1]: > 1.2 | IA (BC [2]): Cytotoxic | IC50 (Vero): > 130 µM | EC50 (Plasmodium falciparum): 0.011 µM | IA (KB): Cytotoxic

CC1CCC2C(CSCCCSCC3C(=O)OC4OC5(C)CCC6C(C)CCC3C46OO5)C(=O)OC3OC4(C)CCC1C32OO4 (configuration not stated)
EC50 (Plasmodium falciparum): 0.013 µM

CCCCC[C@@H]1C(=O)O[C@@H]2O[C@]3(C)CC[C@H]4[C@H](C)CC[C@@H]1[C@@]24OO3
selectivity ratio [1]: 1.6 | IC50 (BC [3]): 11 µM | IC50 [4]: 11 µM | IC50 (Vero): 19 µM | EC50 (Plasmodium falciparum): 0.0117 µM

CC1CCC2C(CCCCCCCC3(CC4C(=O)OC5OC6(C)CCC7C(C)CCC4C57OO6)C(=O)OC4OC5(C)CCC6C(C)CCC3C46OO5)C(=O)OC3OC4(C)CCC1C32OO4 (configuration not stated)
IC50 (BC [3]): 2 µM | IC50 [4]: 2.8 µM | IC50 (Vero): 10 µM | EC50 (Plasmodium falciparum): 0.0031 µM

CC1CCC2C(CC3(CCCCc4ccccc4)C(=O)OC4OC5(C)CCC6C(C)CCC3C46OO5)C(=O)OC3OC4(C)CCC1C32OO4 (configuration not stated)
selectivity ratio [1]: 7.1 | IC50 (BC [3]): 1.2 µM | IC50 [4]: 5.7 µM | IC50 (Vero): 2.4 µM | EC50 (Plasmodium falciparum): 0.0034 µM

CC1CCC2C(CSCCCCCSCC3C(=O)OC4OC5(C)CCC6C(C)CCC3C46OO5)C(=O)OC3OC4(C)CCC1C32OO4 (configuration not stated)
EC50 (Plasmodium falciparum): 0.012 µM

CC1CCC2C(CC3(Cc4cccc(F)c4)C(=O)OC4OC5(C)CCC6C(C)CCC3C46OO5)C(=O)OC3OC4(C)CCC1C32OO4 (configuration not stated)
selectivity ratio [1]: 2.6 | IC50 (BC [3]): 3.5 µM | IC50 [4]: 4 µM | IC50 (Vero): 5.5 µM | EC50 (Plasmodium falciparum): 0.0021 µM

CCCCCC1(CC2C(=O)OC3OC4(C)CCC5C(C)CCC2C35OO4)C(=O)OC2OC3(C)CCC4C(C)CCC1C24OO3 (configuration not stated)
selectivity ratio [1]: 1.6 | IC50 (BC [3]): 36 µM | IC50 [4]: 23 µM | IC50 (Vero): 63 µM | EC50 (Plasmodium falciparum): 0.0039 µM

CC1CCC2C(CSCCSCC3C(=O)OC4OC5(C)CCC6C(C)CCC3C46OO5)C(=O)OC3OC4(C)CCC1C32OO4 (configuration not stated)
EC50 (Plasmodium falciparum): 0.0074 µM

CC1CCC2C(CC3(CCCCCCC4(CC5C(=O)OC6OC7(C)CCC8C(C)CCC5C68OO7)C(=O)OC5OC6(C)CCC7C(C)CCC4C57OO6)C(=O)OC4OC5(C)CCC6C(C)CCC3C46OO5)C(=O)OC3OC4(C)CCC1C32OO4 (configuration not stated)
selectivity ratio [1]: 1.6 | IC50 (BC [3]): 2.8 µM | IC50 [4]: 2 µM | IC50 (Vero): 9.2 µM | EC50 (Plasmodium falciparum): 0.0058 µM

C[C@@H]1CCC2[C@H](CCCCCC[C@@H]3C(=O)O[C@@H]4O[C@@]5(C)CC[C@H]6[C@H](C)CCC3[C@@]46OO5)C(=O)O[C@@H]3O[C@]4(C)CC[C@@H]1C23OO4 (some centres not stated)
selectivity ratio [1]: 7.1 | IC50 (BC [3]): 1.6 µM | IC50 [4]: 2.3 µM | IC50 (Vero): 10 µM | EC50 (Plasmodium falciparum): 0.0014 µM

C[C@@H]1CC[C@H]2[C@H](CCCCCCC[C@H]3C(=O)O[C@@H]4O[C@@]5(C)CC[C@H]6[C@H](C)CC[C@@H]3[C@@]46OO5)C(=O)O[C@@H]3O[C@@]4(C)CC[C@@H]1[C@]32OO4
selectivity ratio [1]: 3.1 | IC50 (BC [3]): 0.36 µM | IC50 [4]: 0.76 µM | IC50 (Vero): 2.8 µM | EC50 (Plasmodium falciparum): 0.00091 µM

CC1CCC2C(CC3(Cc4ccc(F)cc4)C(=O)OC4OC5(C)CCC6C(C)CCC3C46OO5)C(=O)OC3OC4(C)CCC1C32OO4 (configuration not stated)
selectivity ratio [1]: 4.8 | IC50 (BC [3]): 7.4 µM | IC50 [4]: 7.7 µM | IC50 (Vero): 1.1 µM | EC50 (Plasmodium falciparum): 0.0023 µM

C[C@@H]1CC[C@H]2[C@H](Cc3cccc(F)c3)C(=O)O[C@@H]3O[C@]4(C)CC[C@@H]1[C@]32OO4
selectivity ratio [1]: 7.1 | IC50 (BC [3]): 41 µM | IC50 [4]: 44 µM | IC50 (Vero): > 130 µM | EC50 (Plasmodium falciparum): 0.0182 µM

CCN(CC)C(=S)SC(CC1C(=O)O[C@@H]2O[C@]3(C)CC[C@H]4[C@H](C)CC[C@@H]1C24OO3)SC(=S)N(CC)CC (some centres not stated)
selectivity ratio [1]: 3.5 | IC50 (BC [3]): 2.4 µM | IC50 [4]: 2.5 µM | IC50 (Vero): 6.6 µM | EC50 (Plasmodium falciparum): 0.0019 µM

C[C@@H]1CC[C@H]2[C@@H](CCCCc3ccccc3)C(=O)O[C@@H]3O[C@]4(C)CC[C@@H]1[C@]32OO4
selectivity ratio [1]: 1.9 | IC50 (BC [3]): 14 µM | IC50 [4]: 11 µM | IC50 (Vero): 16 µM | EC50 (Plasmodium falciparum): 0.0084 µM

CC1CCC2C(CCCCCCC3(CC4C(=O)OC5OC6(C)CCC7C(C)CCC4C57OO6)C(=O)OC4OC5(C)CCC6C(C)CCC3C46OO5)C(=O)OC3OC4(C)CCC1C32OO4 (configuration not stated)
selectivity ratio [1]: 2.8 | IC50 (BC [3]): 1.2 µM | IC50 [4]: 1.7 µM | IC50 (Vero): 6.6 µM | EC50 (Plasmodium falciparum): 0.0024 µM

CC1CCC2C(CC3(CCCCCCCC4(CC5C(=O)OC6OC7(C)CCC8C(C)CCC5C68OO7)C(=O)OC5OC6(C)CCC7C(C)CCC4C57OO6)C(=O)OC4OC5(C)CCC6C(C)CCC3C46OO5)C(=O)OC3OC4(C)CCC1C32OO4 (configuration not stated)
selectivity ratio [1]: > 2.1 | IC50 (BC [3]): 9.6 µM | IC50 [4]: 5.4 µM | IC50 (Vero): > 42 µM | EC50 (Plasmodium falciparum): > 0.02 µM

CCCCCC[C@H]1C(=O)O[C@@H]2O[C@]3(C)CC[C@H]4[C@H](C)CC[C@@H]1[C@@]24OO3
selectivity ratio [1]: 1.2 | IC50 (BC [3]): 5.7 µM | IC50 [4]: 6.2 µM | IC50 (Vero): 16 µM | EC50 (Plasmodium falciparum): 0.0129 µM

C[C@@H]1CC[C@H]2[C@H](Cc3ccc(F)cc3)C(=O)O[C@@H]3O[C@]4(C)CC[C@@H]1[C@]32OO4
selectivity ratio [1]: 9.3 | IC50 (BC [3]): 41 µM | IC50 [4]: 35 µM | IC50 (Vero): 120 µM | EC50 (Plasmodium falciparum): 0.0129 µM

C[C@@H]1CCC2[C@H](CCCCCC[C@H]3C(=O)O[C@@H]4O[C@@]5(C)CC[C@H]6[C@H](C)CCC3[C@@]46OO5)C(=O)O[C@@H]3O[C@]4(C)CC[C@@H]1C23OO4 (some centres not stated)
selectivity ratio [1]: 9.5 | IC50 (BC [3]): 1.6 µM | IC50 [4]: 1.8 µM | IC50 (Vero): 10 µM | EC50 (Plasmodium falciparum): 0.0105 µM

C[C@@H]1CC[C@H]2[C@H](CCCCCCC[C@@H]3C(=O)O[C@@H]4O[C@@]5(C)CC[C@H]6[C@H](C)CC[C@@H]3[C@@]46OO5)C(=O)O[C@@H]3O[C@@]4(C)CC[C@@H]1[C@]32OO4
IC50 (BC [3]): 1.1 µM | IC50 [4]: 1.1 µM | IC50 (Vero): 4.9 µM | EC50 (Plasmodium falciparum): 0.0011 µM

CC1CCC2C(CSCCCCSCC3C(=O)OC4OC5(C)CCC6C(C)CCC3C46OO5)C(=O)OC3OC4(C)CCC1C32OO4 (configuration not stated)
EC50 (Plasmodium falciparum): 0.0057 µM
